# Measurements published in ChEMBL document CHEMBL4190328, “Design, Synthesis, and Biological Evaluation of Tetrahydroisoquinoline-Based Histone Deacetylase 8 Selective Inhibitors” (ACS Med Chem Lett, 2017).
# Activity calls are given as the source filed them. The rule behind the calls is not given here.
# Columns and labels:
# IMR-5 [1] = experiment: Cytotoxicity against human IMR5 cells expressing TP53 after 48 hrs by CellTiter96 AQueous one solution cell proliferation assay; type: functional, cell-based; settings: IMR-5, 48 h
# In short: (§1)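 Neuroblastoma cells were exposed to compound for 48 h and viability was read by MTS assay. Values are mean ± standard deviation of at least three independent experiments.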
# [2] = target: T1, Protein deacetylase HDAC6 (Homo sapiens) (UniProt Q9UBN7); experiment: Inhibition of recombinant human HDAC6 at 10 uM using fluorogenic HDAC substrate 3 by fluorescence assay relative to control
# T1 sequence (whole entry): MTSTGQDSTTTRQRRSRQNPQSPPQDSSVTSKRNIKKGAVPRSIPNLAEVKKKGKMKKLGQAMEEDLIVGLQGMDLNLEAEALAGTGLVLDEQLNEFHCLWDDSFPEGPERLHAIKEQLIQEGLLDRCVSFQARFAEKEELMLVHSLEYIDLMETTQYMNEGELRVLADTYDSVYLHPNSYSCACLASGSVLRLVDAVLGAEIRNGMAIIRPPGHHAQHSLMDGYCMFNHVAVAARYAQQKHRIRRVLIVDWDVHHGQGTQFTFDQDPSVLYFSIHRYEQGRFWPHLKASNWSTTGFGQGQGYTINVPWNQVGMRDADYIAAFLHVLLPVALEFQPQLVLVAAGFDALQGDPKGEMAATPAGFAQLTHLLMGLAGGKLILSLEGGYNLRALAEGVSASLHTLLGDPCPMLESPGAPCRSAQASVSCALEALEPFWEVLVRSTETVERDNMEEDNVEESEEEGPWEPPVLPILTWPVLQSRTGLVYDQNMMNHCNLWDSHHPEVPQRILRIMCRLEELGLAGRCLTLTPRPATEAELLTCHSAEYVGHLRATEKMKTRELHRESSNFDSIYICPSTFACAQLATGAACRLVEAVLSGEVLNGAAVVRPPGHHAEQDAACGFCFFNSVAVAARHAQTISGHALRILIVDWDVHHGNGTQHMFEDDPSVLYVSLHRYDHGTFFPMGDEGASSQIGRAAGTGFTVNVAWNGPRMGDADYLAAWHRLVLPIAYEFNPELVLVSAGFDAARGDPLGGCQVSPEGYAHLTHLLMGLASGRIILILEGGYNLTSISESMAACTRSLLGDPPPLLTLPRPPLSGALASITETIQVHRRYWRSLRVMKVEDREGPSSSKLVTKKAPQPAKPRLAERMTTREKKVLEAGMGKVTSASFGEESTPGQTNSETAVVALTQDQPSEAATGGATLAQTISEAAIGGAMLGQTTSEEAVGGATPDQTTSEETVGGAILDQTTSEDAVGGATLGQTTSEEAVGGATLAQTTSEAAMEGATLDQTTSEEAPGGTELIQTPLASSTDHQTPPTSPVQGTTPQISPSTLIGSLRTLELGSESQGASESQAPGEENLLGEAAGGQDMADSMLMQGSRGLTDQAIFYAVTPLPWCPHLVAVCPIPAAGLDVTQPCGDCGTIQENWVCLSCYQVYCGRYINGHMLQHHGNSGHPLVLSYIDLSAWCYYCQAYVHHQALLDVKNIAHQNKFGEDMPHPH
# In short: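 HDAC6 activity was measured with test compound at 10 μM and reported as percent inhibition. Values are mean ± standard deviation of at least two independent experiments, rounded to two significant figures.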
# SH-SY5Y [3] = experiment: Inhibition of class 2 HDAC in human SH-SY5Y cells assessed as increase in acetylation of alpha-tubulin at 0.1 to 10 uM after 24 hrs by Western blot analysis; type: cell-based
# In short: (§2)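 SH-SY5Y cells were treated with the stated concentrations for 24 h. Lysates were analysed by Western blot for acetylated histone H3 and acetylated α-tubulin.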
# SH-SY5Y [4] = experiment: Inhibition of class 1 HDAC in human SH-SY5Y cells assessed as increase in acetylation of histone H3 at 0.1 to 10 uM after 24 hrs by Western blot analysis; type: cell-based; in short: as §2
# Histone deacetylase 2 = Histone deacetylase 2 (Homo sapiens, UniProt Q92769); experiment: Inhibition of recombinant human full-length C-terminal His-tagged HDAC2 expressed in baculovirus infected Sf9 insect cells using Boc-L-Lys(Ac)-AMC as substrate preincubated for 5 mins followed by substrate addition measured after 35 mins by fluorescence assay
# Sequence of Histone deacetylase 2 (Q92769 whole entry): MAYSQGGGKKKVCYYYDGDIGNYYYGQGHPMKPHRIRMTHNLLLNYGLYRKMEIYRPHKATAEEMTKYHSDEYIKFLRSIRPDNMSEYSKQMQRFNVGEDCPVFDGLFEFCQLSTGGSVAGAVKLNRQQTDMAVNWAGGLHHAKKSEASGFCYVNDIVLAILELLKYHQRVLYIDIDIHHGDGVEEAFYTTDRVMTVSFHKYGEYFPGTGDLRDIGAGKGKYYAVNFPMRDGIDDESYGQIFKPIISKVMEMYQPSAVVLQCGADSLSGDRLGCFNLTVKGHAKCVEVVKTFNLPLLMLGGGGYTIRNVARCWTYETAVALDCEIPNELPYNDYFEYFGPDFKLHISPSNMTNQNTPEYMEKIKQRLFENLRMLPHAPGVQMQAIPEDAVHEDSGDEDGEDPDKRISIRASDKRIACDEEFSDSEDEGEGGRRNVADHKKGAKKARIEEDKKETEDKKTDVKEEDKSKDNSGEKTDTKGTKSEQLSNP
# Histone deacetylase 1 = Histone deacetylase 1 (Homo sapiens, UniProt Q13547); experiment: Inhibition of recombinant full-length human C-terminal FLAG-His-tagged HDAC1 expressed in baculovirus infected Sf9 insect cells using Boc-L-Lys(Ac)-AMC as substrate preincubated for 5 mins followed by substrate addition measured after 35 mins by fluorescence assay
# Sequence of Histone deacetylase 1 (Q13547 whole entry): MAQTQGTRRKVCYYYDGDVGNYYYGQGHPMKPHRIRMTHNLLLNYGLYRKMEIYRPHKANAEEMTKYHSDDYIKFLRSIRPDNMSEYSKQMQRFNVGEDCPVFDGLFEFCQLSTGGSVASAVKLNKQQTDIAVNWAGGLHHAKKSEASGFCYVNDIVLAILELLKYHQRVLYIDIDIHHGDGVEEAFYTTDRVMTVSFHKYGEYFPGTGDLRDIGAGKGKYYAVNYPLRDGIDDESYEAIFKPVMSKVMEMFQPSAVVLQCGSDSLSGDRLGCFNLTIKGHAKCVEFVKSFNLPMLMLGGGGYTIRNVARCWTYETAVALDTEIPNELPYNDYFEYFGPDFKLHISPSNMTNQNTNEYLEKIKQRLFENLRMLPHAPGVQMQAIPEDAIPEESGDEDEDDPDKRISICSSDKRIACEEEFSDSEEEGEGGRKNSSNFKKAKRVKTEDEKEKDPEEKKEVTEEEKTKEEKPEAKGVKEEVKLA
# Homo sapiens [5] = species on record: Homo sapiens; experiment: Selectivity ratio of IC50 for recombinant full-length human C-terminal FLAG-His-tagged HDAC1 expressed in baculovirus infected Sf9 insect cells to IC50 for recombinant HDAC8 (unknown origin) expressed in Escherichia coli
# [6] = target: Histone deacetylase 3/Nuclear receptor corepressor 2 (HDAC3/NCoR2) (Homo sapiens, UniProt O15379); experiment: Inhibition of recombinant human full-length C-terminal His-tagged HDAC3 (395 to 489 residues)/human NCOR2 expressed in baculovirus infected Sf9 insect cells using Boc-L-Lys(Ac)-AMC as substrate pretreated for 5 mins followed by substrate addition measured after 35 mins by fluorescence assay
# Sequence of Histone deacetylase 3/Nuclear receptor corepressor 2 (HDAC3/NCoR2) (O15379 whole entry, the tested form may be a part): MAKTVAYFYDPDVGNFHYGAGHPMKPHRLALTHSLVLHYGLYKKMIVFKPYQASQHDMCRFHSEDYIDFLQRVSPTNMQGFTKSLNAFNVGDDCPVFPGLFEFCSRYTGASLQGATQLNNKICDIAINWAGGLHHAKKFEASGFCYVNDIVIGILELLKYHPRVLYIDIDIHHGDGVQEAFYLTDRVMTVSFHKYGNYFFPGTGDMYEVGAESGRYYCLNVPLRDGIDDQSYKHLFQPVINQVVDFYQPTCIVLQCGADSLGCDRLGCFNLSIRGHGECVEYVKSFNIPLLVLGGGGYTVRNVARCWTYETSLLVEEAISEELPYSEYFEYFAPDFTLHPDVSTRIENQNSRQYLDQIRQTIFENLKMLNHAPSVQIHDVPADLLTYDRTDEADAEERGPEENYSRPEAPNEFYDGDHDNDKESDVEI
# Sequence of Histone deacetylase 3/Nuclear receptor corepressor 2 (HDAC3/NCoR2) (Q9Y618 whole entry, further chain, the tested form may be a part): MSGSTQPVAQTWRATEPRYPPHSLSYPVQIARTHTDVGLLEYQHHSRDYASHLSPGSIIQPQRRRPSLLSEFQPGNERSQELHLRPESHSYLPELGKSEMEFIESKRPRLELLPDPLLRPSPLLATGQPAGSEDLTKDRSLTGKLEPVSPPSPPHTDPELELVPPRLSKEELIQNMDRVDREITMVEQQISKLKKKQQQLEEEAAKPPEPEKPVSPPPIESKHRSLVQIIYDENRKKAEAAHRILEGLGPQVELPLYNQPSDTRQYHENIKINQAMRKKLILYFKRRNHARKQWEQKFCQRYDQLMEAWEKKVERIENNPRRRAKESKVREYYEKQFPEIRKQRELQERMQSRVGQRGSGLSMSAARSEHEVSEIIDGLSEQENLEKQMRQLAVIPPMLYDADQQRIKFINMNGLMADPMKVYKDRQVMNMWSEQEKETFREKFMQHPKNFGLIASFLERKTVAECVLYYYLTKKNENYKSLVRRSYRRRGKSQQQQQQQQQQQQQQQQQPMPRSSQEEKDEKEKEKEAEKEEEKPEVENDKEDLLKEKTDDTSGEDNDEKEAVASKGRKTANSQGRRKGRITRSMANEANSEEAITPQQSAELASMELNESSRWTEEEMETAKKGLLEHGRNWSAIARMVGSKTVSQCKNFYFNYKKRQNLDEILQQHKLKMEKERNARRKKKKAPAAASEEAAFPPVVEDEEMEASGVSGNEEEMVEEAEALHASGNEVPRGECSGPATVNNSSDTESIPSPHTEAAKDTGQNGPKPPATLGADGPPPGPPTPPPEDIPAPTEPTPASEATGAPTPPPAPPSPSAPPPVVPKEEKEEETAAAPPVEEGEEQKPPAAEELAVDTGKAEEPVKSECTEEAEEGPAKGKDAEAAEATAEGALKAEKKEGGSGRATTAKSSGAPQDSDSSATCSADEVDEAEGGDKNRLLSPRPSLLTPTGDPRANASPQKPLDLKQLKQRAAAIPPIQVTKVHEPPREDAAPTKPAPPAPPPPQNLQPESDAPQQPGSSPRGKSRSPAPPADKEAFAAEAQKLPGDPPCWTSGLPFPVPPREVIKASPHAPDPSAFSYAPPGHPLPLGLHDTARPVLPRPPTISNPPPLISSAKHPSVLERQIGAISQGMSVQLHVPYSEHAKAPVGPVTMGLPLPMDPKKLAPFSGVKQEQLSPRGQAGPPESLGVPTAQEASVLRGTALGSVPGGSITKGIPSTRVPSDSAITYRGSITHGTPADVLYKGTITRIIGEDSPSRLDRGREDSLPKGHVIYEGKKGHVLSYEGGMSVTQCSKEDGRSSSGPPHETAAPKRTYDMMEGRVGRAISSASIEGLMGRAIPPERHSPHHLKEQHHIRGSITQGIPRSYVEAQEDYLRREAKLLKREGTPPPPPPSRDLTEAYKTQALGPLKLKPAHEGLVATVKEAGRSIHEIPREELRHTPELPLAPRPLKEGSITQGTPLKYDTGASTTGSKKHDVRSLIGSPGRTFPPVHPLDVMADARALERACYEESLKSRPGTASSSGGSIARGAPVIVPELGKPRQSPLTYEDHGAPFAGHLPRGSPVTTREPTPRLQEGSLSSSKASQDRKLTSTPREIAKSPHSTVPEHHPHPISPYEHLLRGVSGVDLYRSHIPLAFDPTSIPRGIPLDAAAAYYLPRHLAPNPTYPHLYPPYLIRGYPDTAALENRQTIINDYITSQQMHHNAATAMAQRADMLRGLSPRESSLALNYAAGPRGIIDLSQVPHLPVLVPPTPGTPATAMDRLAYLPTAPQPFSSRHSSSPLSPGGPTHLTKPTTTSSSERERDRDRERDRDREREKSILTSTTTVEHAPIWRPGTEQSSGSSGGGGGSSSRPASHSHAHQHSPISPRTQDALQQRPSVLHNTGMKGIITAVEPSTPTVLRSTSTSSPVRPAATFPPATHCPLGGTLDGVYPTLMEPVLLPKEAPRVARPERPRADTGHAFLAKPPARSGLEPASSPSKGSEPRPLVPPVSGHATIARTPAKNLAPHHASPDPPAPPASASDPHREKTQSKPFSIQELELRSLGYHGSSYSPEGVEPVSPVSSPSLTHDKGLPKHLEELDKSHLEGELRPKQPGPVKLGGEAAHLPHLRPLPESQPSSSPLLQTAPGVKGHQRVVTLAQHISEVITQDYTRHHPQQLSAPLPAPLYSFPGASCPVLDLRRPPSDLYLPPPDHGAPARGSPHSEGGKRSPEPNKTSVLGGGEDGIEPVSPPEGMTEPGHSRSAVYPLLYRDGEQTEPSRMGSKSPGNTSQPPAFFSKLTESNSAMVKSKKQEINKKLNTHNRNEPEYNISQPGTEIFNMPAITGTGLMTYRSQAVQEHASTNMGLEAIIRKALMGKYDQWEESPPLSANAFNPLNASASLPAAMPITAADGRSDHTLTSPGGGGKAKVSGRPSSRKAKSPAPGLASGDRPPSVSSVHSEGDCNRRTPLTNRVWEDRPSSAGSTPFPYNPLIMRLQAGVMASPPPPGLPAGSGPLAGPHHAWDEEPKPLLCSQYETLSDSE
# Histone deacetylase 8 = target: T2, Histone deacetylase 8 (Homo sapiens, UniProt Q9BY41); experiment: Inhibition of recombinant HDAC8 (unknown origin) expressed in Escherichia coli using fluor de Lys(R) as substrate pretreated for 5 mins followed by substrate addition measured after 35 mins by fluorescence assay
# T2 sequence (Q9BY41 whole entry): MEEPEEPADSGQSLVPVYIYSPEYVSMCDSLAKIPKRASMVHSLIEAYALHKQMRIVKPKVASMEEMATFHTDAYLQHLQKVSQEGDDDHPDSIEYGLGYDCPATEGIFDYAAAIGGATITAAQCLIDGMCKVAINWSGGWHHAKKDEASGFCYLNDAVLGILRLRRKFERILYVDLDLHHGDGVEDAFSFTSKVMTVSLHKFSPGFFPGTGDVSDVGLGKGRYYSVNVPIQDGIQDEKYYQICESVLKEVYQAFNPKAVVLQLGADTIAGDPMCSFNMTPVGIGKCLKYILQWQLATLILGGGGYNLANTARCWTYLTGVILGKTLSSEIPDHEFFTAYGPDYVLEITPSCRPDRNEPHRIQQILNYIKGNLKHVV
# SH-SY5Y [7] = experiment: Cytotoxicity against human SH-SY5Y cells expressing TP53 after 48 hrs by CellTiter96 AQueous one solution cell proliferation assay; type: functional, cell-based; in short: as §1
# Homo sapiens [8] = species on record: Homo sapiens; experiment: Selectivity ratio of IC50 for recombinant human full-length C-terminal His-tagged HDAC2 expressed in baculovirus infected Sf9 insect cells to IC50 for recombinant HDAC8 (unknown origin) expressed in Escherichia coli
# Homo sapiens [9] = species on record: Homo sapiens; experiment: Selectivity ratio of IC50 for recombinant human full-length C-terminal His-tagged HDAC3 (395 to 489 residues)/human NCOR2 expressed in baculovirus infected Sf9 insect cells to IC50 for recombinant HDAC8 (unknown origin) expressed in Escherichia coli
# Kelly = experiment: Cytotoxicity against human Kelly cells expressing TP53 mutation by CellTiter96 AQueous one solution cell proliferation assay; type: functional, cell-based
# SK-N-AS = experiment: Cytotoxicity against human SK-N-AS cells expressing TP53 mutation by CellTiter96 AQueous one solution cell proliferation assay; type: functional, cell-based
# SH-SY5Y [10] = settings: Homo sapiens, at 10 µM
# SH-SY5Y [11] = settings: Homo sapiens, at 10 µM; remark: listed apart in the source
# IMR-5 [12] = experiment: Cytotoxicity against human IMR5 cells expressing TP53 by CellTiter96 AQueous one solution cell proliferation assay; type: functional, cell-based
# SH-SY5Y [13] = experiment: Cytotoxicity against human SH-SY5Y cells expressing TP53 by CellTiter96 AQueous one solution cell proliferation assay; type: functional, cell-based
# SH-SY5Y [14] = experiment: Cytotoxicity against human SH-SY5Y cells expressing TP53 at 10 uM supplemented with fresh medium containing compound every 3 days measured after 72 hrs by CellTiter96 AQueous one solution cell proliferation assay; type: functional, cell-based
Structure (SMILES),inhibition [2] [%],IC50 (Histone deacetylase 2) [µM],IC50 (Histone deacetylase 1) [µM],IC50 [6] [µM],IC50 (Histone deacetylase 8) [µM],other results
O=C(CCN1CCc2ccccc2C1c1ccc(-c2ccccc2)cc1)NO (stereo not given),39,47,7.3,38,0.055,EC50 (IMR-5 [1]): 5.8 µM; inhibition (SH-SY5Y [3]): inactive; inhibition (SH-SY5Y [4]): inactive; Ratio IC50 (Homo sapiens [5]): 135; EC50 (SH-SY5Y [7]): 0.76 µM
O=C(CCN1CCc2ccccc2C1c1cccc(C(F)(F)F)c1)NO (stereo not given),17,> 100,37,> 100,0.34,–
O=C(CCN1CCc2ccccc2C1)NO,31,> 100,57,98,19,–
O=C(CCN(Cc1ccccc1)Cc1ccccc1)NO,–,> 100,33,52,1.4,Ratio IC50 (Homo sapiens [5]): 24; Ratio IC50 (Homo sapiens [8]): > 71; Ratio IC50 (Homo sapiens [9]): 37
CCOc1ccc(C2c3ccccc3CCN2CCC(=O)NO)cc1 (stereo not given),5.7,99,24,> 100,0.21,–
O=C(CCCCNCc1ccccc1)NO,–,58,14,22,10,–
O=C(CN1CCc2ccccc2C1c1ccccc1)NO (stereo not given),17,> 100,> 100,> 100,19,–
O=C(CCN1CCc2ccccc2C1C1CCCCC1)NO (stereo not given),32,> 100,> 100,75,6.7,–
COc1ccc(Cn2ccc3ccc(C(=O)NO)cc32)cc1,–,–,–,–,–,Activity (Kelly): Active; Activity (SK-N-AS): Active; inhibition (SH-SY5Y [10]): inactive; inhibition (SH-SY5Y [11]): inactive; Activity (IMR-5 [12]): Active; Activity (SH-SY5Y [13]): Active
COc1ccc(C2c3ccccc3CCN2CCC(=O)NO)cc1 (stereo not given),21,> 100,27,> 100,0.082,inhibition (SH-SY5Y [3]): inactive; inhibition (SH-SY5Y [4]): inactive; Ratio IC50 (Homo sapiens [5]): 330; Activity (SH-SY5Y [14]): Active
O=C(CCN1CCc2ccccc2C1c1ccc(C(F)(F)F)cc1)NO (stereo not given),26,> 100,18,27,0.19,–
O=C(CCNCc1ccccc1)NO,–,> 100,50,72,> 100,–
COc1cccc(C2c3ccccc3CCN2CCC(=O)NO)c1 (stereo not given),27,69,13,34,0.11,–

# The next lines start with results.
inhibition [2] [%],IC50 (Histone deacetylase 2) [µM],IC50 (Histone deacetylase 1) [µM],IC50 [6] [µM],IC50 (Histone deacetylase 8) [µM],Structure (SMILES),other results
97,0.33,0.098,0.097,1.9,O=C(CCCCCCN1CCc2ccccc2C1)NO,–
–,5.4,1.8,1.4,1.9,O=C(CCCCN(Cc1ccccc1)Cc1ccccc1)NO,–
–,2.7,1.1,1.1,4,O=C(CCCCCCN(Cc1ccccc1)Cc1ccccc1)NO,–
74,13,2.4,3.4,0.39,O=C(CCN1CCc2ccccc2C1c1ccc2ccccc2c1)NO (stereo not given),–
35,40,4.4,10,0.95,O=C(CCN1CCc2ccccc2C1c1ccccc1)NO (stereo not given),–
93,2.7,0.77,0.81,0.044,O=C(CCCCN1CCc2ccccc2C1c1ccccc1)NO (stereo not given),Ratio IC50 (Homo sapiens [5]): 18; Ratio IC50 (Homo sapiens [8]): 61; Ratio IC50 (Homo sapiens [9]): 18
30,29,18,29,0.48,CC(C)(C)c1ccc(C2c3ccccc3CCN2CCC(=O)NO)cc1 (stereo not given),–
–,3.1,0.34,0.43,1.8,O=C(CCCCCCNCc1ccccc1)NO,–
